From publication PMC4827638 (Preventive Nutrition and Food Science, 2016)
Marks after values point to notes of the source that are not given here.

Key:
Assay type in all cases: biochemical
[1] = OH radical scavenging activity; conditions: absorbance at 520 nm; triplicate
In short: (§1)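 Absorbance endpoint assays, read on a UV-visible spectrophotometer (H2O2 assay on a microplate reader). Percent scavenging was measured across a series of sample concentrations. IC50 was taken from a graph of inhibition percentage versus sample concentration. Triplicate analyses, reported as mean±SD.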

[2] = H2O2 radical scavenging activity; conditions: 405 nm; triplicate
In short: as §1

[3] = target: xanthine oxidase (XO) (Bos taurus, UniProt P80457); assay: XO inhibitory activity
Sequence of xanthine oxidase (XO) (P80457 whole entry): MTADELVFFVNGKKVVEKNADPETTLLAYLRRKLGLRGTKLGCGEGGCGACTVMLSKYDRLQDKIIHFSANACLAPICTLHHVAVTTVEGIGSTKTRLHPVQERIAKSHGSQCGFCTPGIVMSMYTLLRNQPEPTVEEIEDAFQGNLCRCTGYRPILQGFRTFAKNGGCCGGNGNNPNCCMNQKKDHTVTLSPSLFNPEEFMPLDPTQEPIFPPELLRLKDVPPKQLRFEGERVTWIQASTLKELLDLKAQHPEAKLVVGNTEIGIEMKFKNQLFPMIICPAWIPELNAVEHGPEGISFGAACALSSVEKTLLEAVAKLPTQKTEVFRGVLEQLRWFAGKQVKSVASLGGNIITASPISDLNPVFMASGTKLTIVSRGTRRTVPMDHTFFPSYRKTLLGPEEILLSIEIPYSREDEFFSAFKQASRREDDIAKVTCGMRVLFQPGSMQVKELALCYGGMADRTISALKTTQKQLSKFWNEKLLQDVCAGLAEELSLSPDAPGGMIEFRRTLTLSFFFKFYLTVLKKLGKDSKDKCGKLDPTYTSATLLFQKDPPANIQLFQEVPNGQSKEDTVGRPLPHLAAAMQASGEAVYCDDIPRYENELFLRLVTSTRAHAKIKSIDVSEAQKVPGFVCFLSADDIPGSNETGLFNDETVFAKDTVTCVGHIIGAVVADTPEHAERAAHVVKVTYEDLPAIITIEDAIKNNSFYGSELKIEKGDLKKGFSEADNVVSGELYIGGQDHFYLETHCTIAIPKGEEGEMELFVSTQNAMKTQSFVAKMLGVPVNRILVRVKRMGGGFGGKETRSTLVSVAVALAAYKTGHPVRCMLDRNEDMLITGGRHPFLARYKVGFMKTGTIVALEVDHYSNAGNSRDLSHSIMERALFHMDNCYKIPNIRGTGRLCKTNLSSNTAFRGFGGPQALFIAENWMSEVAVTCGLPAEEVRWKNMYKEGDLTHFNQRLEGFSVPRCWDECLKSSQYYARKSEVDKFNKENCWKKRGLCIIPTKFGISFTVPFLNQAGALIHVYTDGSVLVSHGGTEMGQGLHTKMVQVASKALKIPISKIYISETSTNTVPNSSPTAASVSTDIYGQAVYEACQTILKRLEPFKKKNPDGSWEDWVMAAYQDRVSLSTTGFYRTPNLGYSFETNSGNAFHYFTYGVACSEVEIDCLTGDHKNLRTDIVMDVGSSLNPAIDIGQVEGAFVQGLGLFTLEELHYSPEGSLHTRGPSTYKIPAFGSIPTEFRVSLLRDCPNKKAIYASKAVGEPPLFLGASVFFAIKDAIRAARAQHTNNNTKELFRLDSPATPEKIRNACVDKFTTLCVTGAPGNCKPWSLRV

[4] = NO radical; conditions: nitrite scavenging effect, 520 nm; triplicate
In short: as §1

[5] = superoxide; conditions: xanthine-XO method, 560 nm; triplicate
In short: as §1

[6] = target: tyrosinase; assay: Tyrosinase inhibitory activity; conditions: L-DOPA substrate, 25°C, 2 min, pH 6.8; mean±SD

Compound	IC50 of OH radical scavenging activity [1] [µg/mL]	IC50 of H2O2 radical scavenging activity [2] [µg/mL]	IC50 [3] [µM]	IC50 of NO radical scavenging activity [4] [µg/mL]	IC50 of O2 radical scavenging activity [5] [µg/mL]	IC50 Tyrosinase inhibition [6]
CC1=C(O)C(=O)C(C)(O)S1 (stereo not drawn) [Thiacremonone, 2,4-dihydroxy-2,5-dimethyl-thiophene-3-one]	92.50	12.60	246	81.53	65.05	101.931±2.601^a μg/mL
COc1ccc(O)c(C(C)(C)C)c1 [BHA, butylated hydroxyanisole]	37.22	22.47	–	40.54	68.45	–
O=C1O[C@H]([C@@H](O)CO)C(O)=C1O [ascorbic acid, Ascorbic acid]	104.93	42.42	–	122.64	99.43	–
Cc1c(C)c2c(c(C)c1O)CC[C@@](C)(CCC[C@H](C)CCC[C@H](C)CCCC(C)C)O2 [α-tocopherol]	12.93 ± 1.64	39.40 ± 0.77	–	15.72 ± 1.22	84.92 ± 2.34	–
